ChEMBL document CHEMBL5614410, “Design, Synthesis, and Evaluation of p53Y220C Acetylation Targeting Chimeras (AceTACs)” (J Med Chem, 2024)
Activity calls are given as the source filed them. The rule behind the calls is not given here.

What was measured:
[1] = system: NCI-H1299; assay: Antiproliferative activity against human NCI-H1299 cells expressing p53Y220C mutant assessed as reduction in cell viability incubated for 3 days by WST-8 assay; type: functional
Summary of the method: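 NCI-H1299 p53Y220C cells were exposed to compound over a concentration range for 72 h, in some runs after 72 h of control or p300 siRNA, before the viability read-out. Values are mean ± SD of three independent experiments.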

[2] = system: CREB-binding protein/Histone acetyltransferase p300/Cellular tumor antigen p53 (Homo sapiens), P04637+Q09472+Q92793 [Y220C]; assay: AceTAC activity at FLAG-tagged p53Y220C mutant (unknown origin) expressed in human NCI-H1299 cells expressing p300/CBP assessed as stabilization of protein by measuring increase in aggregation temperature at 100 uM incubated for 1 hr at 32 to 50 degC by CETSA analysis; type: cell-based
Summary of the method: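 For CETSA, NCI-H1299 (p53Y220C) stable cells were treated with DMSO or 100 μM compound for 1 h, then heated at 32 to 50 °C. Soluble p53 was detected by Western blot. Representative of at least two independent experiments.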

[3] = system: NCI-H1299; assay: Inhibition of colony formation in human NCI-H1299 cells expressing p53Y220C mutant at 1 uM incubated for 14 days by crystal violet staining based analysis; type: functional, cell-based; details: time 14.0 day
Summary of the method: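 Clonogenic assay in NCI-H1299 (p53Y220C) cells exposed to DMSO or 1, 3 or 10 μM for 14 days. Colonies were fixed and stained with crystal violet. Images are representative of two independent experiments.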

[4] = system: CREB-binding protein/Histone acetyltransferase p300/Cellular tumor antigen p53 (Homo sapiens), P04637+Q09472+Q92793 [Y220C]; assay: (§1) AceTAC activity at FLAG-tagged p53Y220C mutant (unknown origin) expressed in human NCI-H1299 cells expressing p300/CBP assessed as increase in p53 acetylation at lysine 382 residue incubated for 24 hrs by western blot analysis; type: cell-based
Summary of the method: (§2)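 NCI-H1299 (p53Y220C) cells were treated at 0.1–10 μM (0.1, 0.3, 1, 3 or 10 μM) for 24 h. Lysates were Western blotted for p53 and p53K382ac, with vinculin as loading control. p53K382ac was normalised to total p53Y220C and quantified from two or three independent experiments.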

[5] = target: CREB-binding protein/Histone acetyltransferase p300/Cellular tumor antigen p53 (Homo sapiens, UniProt P04637+Q09472+Q92793, Y220C); assay: as §1; type: cell-based; summary of the method: as §2
[6] = system: CREB-binding protein/Histone acetyltransferase p300/Cellular tumor antigen p53 (Homo sapiens), P04637+Q09472+Q92793 [Y220C]; assay: AceTAC activity at FLAG-tagged p53Y220C mutant (unknown origin) expressed in human NCI-H1299 cells expressing p300/CBP and transfected with control siRNA assessed as increase in p53 acetylation at lysine 382 residue at 1 to 10 uM incubated for 24 hrs by western blot analysis; type: cell-based; details: dose 1-10 µM
Summary of the method: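 NCI-H1299 cells stably expressing p53Y220C were given control or p300 siRNA, then treated at 0, 1 or 10 μM for 24 h. Lysates were Western blotted for p53 and p53K382ac. The acetylation level was normalised to vinculin and quantified from two independent experiments.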

[7] = system: NCI-H1299; assay: Antiproliferative activity against human NCI-H1299 cells expressing p53Y220C mutant and transfected with p300 siRNA assessed as reduction in cell viability at 0.47 to 15 uM incubated for 3 days by WST-8 assay; type: functional, cell-based; details: dose 0.47-15 µM, time 3.0 day
Summary of the method: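 NCI-H1299 p53Y220C cells were first transfected with p300 siRNA for 72 h, then exposed to compound across the concentration series for 72 h. Viability is mean ± SD from three independent experiments.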

[8] = system: NUGC-3; assay: Antiproliferative activity against human NUGC-3 cells harboring p53Y220C mutant assessed as inhibition of cell growth incubated for 72 hrs by WST-8 assay; type: functional
Summary of the method: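 BxPC3 or NUGC-3 cells were treated with DMSO or compound over a concentration range for 72 h before the viability read-out. Values are mean ± SD of technical triplicates from three biological experiments.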

[9] = system: PNT2; assay: Cytotoxicity against human PNT2 cells assessed as inhibition of cell growth incubated for 72 hrs by WST-8 assay; type: toxicity, cell-based; details: pnt2, 72 h
Summary of the method: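 U2OS (WT p53) or normal prostate PNT2 cells were treated for 72 h at the indicated concentrations. Viability is mean ± SD of technical triplicates from two biological experiments.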

[10] = Toxicity in Swiss albino mouse assessed as tolerability at 50 mg/kg, ip measured for 8 hrs; type: organism-based; details: in vivo
[11] = system: CREB-binding protein/Histone acetyltransferase p300/Cellular tumor antigen p53 (Homo sapiens), P04637+Q09472+Q92793 [Y220C]; assay: AceTAC activity at FLAG-tagged p53Y220C mutant (unknown origin) expressed in human NCI-H1299 cells expressing p300/CBP assessed as increase in p53 acetylation at lysine 382 residue at 3 uM incubated for 24 hrs by western blot analysis; type: cell-based; summary of the method: as §2

In the case of `CCn1c2ccc(CNCCOCCOCCOCCC(=O)NCCOc3ccc(CCc4nc5cc(-c6c(C)noc6C)ccc5n4CCN4CCOCC4)cc3F)cc2c2ccc(-c3cc(C)cs3)cc21`, the GI50 ([1]; NCI-H1299, 72 h, time 3 day) is reported as 3000 nM, the Activity ([1]; time 3.0 day) is reported as “Dose-Dependent Effect” and the ΔTm [2] is reported as 4.3 °C. For the same molecule, the inhibition [3] was “Active”, the Activity [4] was “Dose-Dependent Effect” and the EC50 [5] was 1520 nM. The Activity [6] was “Active”, the Activity [7] was “inactive” and the GI50 [8] was 1830 nM. The GI50 [9] was over 10000 nM, the Activity [10] was “Non-Toxic” and the Activity [11] was “Active”.
